DENV2 CPE rescue = inhibitors of DENV2 cytopathic effect, primary screen, cell-based, plate reader, single concentration; DENV2-infected cells, cytopathic effect rescue; CPE inhibition, % at 9.99 µM; 1.7% of 350,000 active; AID 651640, 2012; in the data active = CPE inhibition above about 20%, passing the limit was not always enough; inconclusive = no clear call, values can overlap the other calls; tested in BHK-21 cells;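 note: 0% = median of neutral control wells and 100% = median of positive control wells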
Cneo AK release = Cryptococcus neoformans cell lysis inducers, primary screen, AK release luminescence, single concentration | C. neoformans lysis, adenylate kinase release luminescence, 4 h; normalised: neutral wells 0, clomiphene wells 100 | lysis activity, % at 15 µM | 0.2% of 360,000 active | AID 651654, 2012;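 active = mean lysis activity across replicates of at least 80%, whatever share of replicates individually reach that level; inactive = mean lysis activity below 80%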
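Material – log-phase Cryptococcus neoformans yeast cells · Input – 5 × 10^6 yeast cells/mL · Medium – fresh YPD growth medium · Doses – single compound concentration per well · Timing – static 4 h at 37 °C with compound, 1 h detection · Detection – adenylate kinase release luminescence · Read-out – signal increase indicating cell lysis · Control set – Clomiphene as positive lysis control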
C2C12 statin = suppressors of statin myotoxicity in C2C12 myotubes, primary screen, cell-based, single point, plate reader. C2C12 myotubes + simvastatin, ATP luminescence, 48 h; scaled: DMSO 0, geranylgeraniol control 100. rescue of ATP level, % at 7.49 µM. 0.78% of 330,000 active. AID 602340, 2012;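 active = mean ATP rescue above about 67%, or every replicate alone reaching that limit, limit read from the data, passing the limit was not always enough; inconclusive = no clear call, values can overlap the other calls; inactive = mean under the limit and some replicate under it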;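 note: myotubes were challenged with 10 µM simvastatin during compound exposure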
Xi reactivation = activators of inactive X chromosome reactivation, primary screen, imaging, XiGFP fibroblasts, GFP high-content imaging, set 2. XiGFP mouse fibroblasts, % GFP-positive cells imaging, 3 d; cells co-treated with 5-aza-dC sensitizer; scaled so ellipticine positive control = 100%. activation, % at 7.58 µM. 0.055% of 360,000 active. AID 743238, 2013;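 active = mean normalized replicate activation at least 10% and every replicate at or above 10%; inconclusive = only one of the two criteria met; inactive = mean below 10% and not all replicates reach 10%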;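 note: 0% = median of on-plate neutral control wells and 100% = ellipticine 6 µM median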
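assay system = SV40-immortalized XiGFP fibroblast cells, line 68-5-11 | buffer or medium = DMEM plus 5-aza-dC sensitizer | doses = single-point pinned compound dosing | times = 3-day compound exposure, then 15 min fixation at room temperature | benchmarks = positive control ellipticine, 6 µM final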
* = called active by the depositor; ? = inconclusive; / = no result shown. This is a sample that favours compounds with a hit; in the whole collection about 2.1% have one here.

SMILES	DENV2 CPE rescue	Cneo AK release	C2C12 statin	Xi reactivation
CC1(C)Cc2c(cnn2-c2ccc(F)cc2)C(NC(=O)c2cnccn2)C1 (stereo unspecified)	-7.8	0.9	3.9	0.0
Cc1noc(C)c1S(=O)(=O)Nc1ccc2c(c1)C(=O)N([C@H](C)CO)C[C@@H](C)[C@@H](CN(C)Cc1ccc(C(=O)O)cc1)OCCCC[C@@H](C)O2	38.4*	-2.2	/	0.2
COc1ccc(-[n+]2c(C)cc(/C=C3\Sc4ccccc4N3C)cc2C)cc1	6.7	/	/	178.6*
C[C@@H]1CCCCO[C@H](CN(C)C(=O)Nc2ccc(F)cc2)[C@H](C)CN([C@@H](C)CO)C(=O)c2cc(NC(=O)Cc3ccccc3)ccc2O1	0.5	0.5	86.8*	0.0
COc1ccc2c3c(n(C)c2c1)[C@@H](CO)N(S(C)(=O)=O)CC31CCN(CC2CCCCC2)CC1	8.9	/	/	0.0
CC(C)(C)c1ccc(-c2nc(C#N)c(NCCCn3ccnc3)o2)cc1	-12.7	-2.3	-25.6	-0.1
CC(C)c1cn(CC[C@@H]2CC[C@H](NC(=O)C3CCOCC3)[C@H](CO)O2)nn1	30.8*	/	/	4.8
COc1ccc(S(=O)(=O)Nc2ccc3c(c2)C(=O)N([C@H](C)CO)C[C@@H](C)[C@@H](CN(C)C(=O)C2CCCCC2)OCCCC[C@H](C)O3)cc1	-2.7	1.0	/	-0.2
CN(C)CC(=O)Nc1ccc2c(c1)[C@H]1C[C@H](CC(=O)NCc3cccc(F)c3)O[C@@H](CO)[C@H]1O2	5.4	-4.0	-0.4	0.3
COc1ccc(S(=O)(=O)N2CCCCC2)cc1C(C)C	/	0.3	112.8*	/
C[C@H]1CCCCO[C@H](CN(C)Cc2ccc(Cl)c(Cl)c2)[C@@H](C)CN([C@@H](C)CO)C(=O)c2cc(NS(=O)(=O)c3ccccc3)ccc2O1	-12.8	/	/	-0.6
CCOP(=O)(OCC)c1ccc2c(c1)C(=O)c1ccccc1CC2	45.9*	-1.3	25.4	0.0
CC1(C)OC(=O)C2=C(C[C@@H](C3CCCCC3)O[C@H]2c2ccccc2)O1	17.9	/	/	0.3
O=C(C1CCCCC1)N1CC2(C1)[C@H](c1ccccc1)[C@H](CO)N2Cc1cncnc1	40.4*	/	/	0.2
CCCC#Cc1ccc2c(c1)O[C@@H](CN(C)C(=O)c1ccccn1)[C@@H](C)CN([C@H](C)CO)S2(=O)=O	-9.1	1.7	6.1	-0.4
CCC(=O)N1CC2(CCN(Cc3ccccc3Cl)CC2)c2c([nH]c3cc(OC)ccc23)[C@@H]1CO	23.6*	/	/	0.1
C[C@@H]1CN([C@@H](C)CO)C(=O)c2cc(NC(=O)Cn3cnnn3)ccc2O[C@@H]1CN(C)Cc1ccc(Cl)c(Cl)c1	51.7*	0.2	14.7	0.0
CCOC1=C2CN(S(=O)(=O)c3ccc(C)cc3)[C@H](c3ccc(CC)cc3)C[C@@H]2N(S(=O)(=O)c2ccc(C)cc2)[C@H](c2ccccc2)C1	94.9*	-0.9	-5.1	0.0
COc1ccc(S(=O)(=O)N(C)C[C@H]2Oc3ccc(NC(=O)Nc4ccc5c(c4)OCO5)cc3C(=O)N([C@@H](C)CO)C[C@H]2C)cc1	4.5	-1.3	/	-0.2
CNc1cncc(-c2cccc(NS(C)(=O)=O)c2)n1	3.3	3.6	1.3	-0.1
C[C@@H]1CN([C@H](C)CO)C(=O)c2cc(NS(=O)(=O)c3ccccc3)ccc2O[C@@H](C)CCCCO[C@@H]1CN(C)S(=O)(=O)c1ccccc1	-1.6	-2.8	/	0.2
Cc1ccc(S(=O)(=O)N(C)C[C@H]2OCCCC[C@@H](C)Oc3ccc(NS(=O)(=O)c4ccccc4)cc3C(=O)N([C@H](C)CO)C[C@H]2C)cc1	-3.3	-4.3	-18.8	0.1
CC=Cc1ccc2n(c1=O)C[C@H]1[C@H](CO)[C@@H](C(=O)NCCC)[C@@H]2N1C(=O)C1CC1 (mixture of isomers)	8.1	-4.6	2.3	0.1
Cc1ccc(S(=O)(=O)c2cccc(S(=O)(=O)N3CCCC3)c2)cc1S(=O)(=O)N1CCCC1	/	-2.7	90.3*	/
CC(=O)N1[C@H](CO)[C@H](c2ccc(-c3cccnc3)cc2)[C@H]1CNC(=O)C1CC1	47.2*	/	/	0.1
SMILES	DENV2 CPE rescue	Cneo AK release	C2C12 statin	Xi reactivation
O=S(=O)(Nc1cccc2cccnc12)c1ccc(S(=O)(=O)N2CCCC2)cc1	/	-1.3	70.4*	/
O=C(Nc1ccc(F)cc1)N[C@H]1CC[C@H](CC(=O)N2CCOCC2)O[C@@H]1CO	17.6	-1.3	-2.3	0.2
COc1ccccc1-c1cc(C(F)(F)F)nc(S(=O)(=O)CCCC(=O)N2CCCCC2C)n1 (stereo unspecified)	/	-0.4	84.0*	/
CCCC(=O)Nc1ccc2c(c1)C(=O)N(C)C[C@@H](OC)[C@H](C)CN(C(=O)Cc1cccnc1)[C@H](C)CO2	-3.9	3.7	6.7	0.4
O=C(O)c1ccc(N2C(=O)CC(SC(=Nc3ccccc3)Nc3ccccc3)C2=O)cc1 (stereo unspecified)	-11.0	/	/	0.0
Cn1ncc(N=Cc2ccccc2O)c1C(=O)Nc1ccccc1	/	0.5	117.5*	/
CS(=O)(=O)N(CCc1ccccc1)CC(=O)N1CCCCC1	/	0.0	/	/
CCS(=O)(=O)Nc1ccc2c(c1)C(=O)N(C)C[C@@H](OC)[C@@H](C)CN(C(=O)C1CC1)[C@@H](C)CO2	0.3	3.6	-10.9	-0.2
Cc1ccccc1S(=O)(=O)N1C(c2ccc(Cl)cc2)CC=C(C(=O)O)C1c1cccc(Cl)c1 (stereo unspecified)	66.7*	/	/	-0.1
C[C@H](CO)N1C[C@H](C)[C@@H](CN(C)C(=O)NC2CCCCC2)Oc2ccc(NC(=O)Cn3cnnn3)cc2CC1=O	-1.0	-1.0	2.8	-0.1
N/C(=N\c1nc2ccccc2o1)NC(=O)c1ccc(F)cc1	/	-8.9	83.0*	/
CN(C(=O)c1cccc(NC(=O)Cc2ccc(NC(=O)C3CCN(C(=O)C4CC4)CC3)cc2)c1)C1CCCC1	47.4*	2.3	7.3	-0.1
CCCNC(=O)C[C@@H]1CC[C@@H]2[C@H](COC[C@H](O)CN2C(=O)CC)O1	-4.1	2.9	-0.6	0.3
C[C@@H]1CN([C@H](C)CO)C(=O)Cc2cc(NS(=O)(=O)c3ccc(Cl)cc3)ccc2O[C@@H]1CN(C)C(=O)Nc1ccccc1	26.8*	-0.7	41.8	-0.1
O=C(Nc1nnc(Cc2ccccc2F)s1)c1ccccc1Cl	78.0*	-1.7	9.1	0.0
CO[C@@H]1CN(C)C(=O)c2cc(NC(=O)Nc3ccccc3F)ccc2OC[C@@H](C)N(C(C)=O)C[C@H]1C	13.8	-2.0	2.8	0.4

From PubChem
